A short description of data set [1]: Inhibition of gamma secretase-mediated Abeta40 production.
Data set [2] deals with Mus musculus. Put plainly: Inhibition of Abeta40 production in CRND8 mouse plasma at 30 mg/kg, po after 3 hrs. Format: functional. The essentials:
(§1)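 CRND8 transgenic mice were given a single oral dose of 30 mg/kg. Abeta40 was measured in plasma and brain cortex at 3 h, or at 6 h, after dosing. Results are expressed as percent inhibition of Abeta40.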

The test system of data set [3] is Mus musculus. Put plainly: Inhibition of Abeta40 production in CRND8 mouse brain cortex at 30 mg/kg, po after 3 hrs. Format: functional. The procedure, abridged: as §1
Data set [4] can be described thus: Inhibition of gamma secretase-mediated Abeta40 production by cell based assay. The essentials: (§2)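 Cell-based assay measuring secreted Abeta40 and Abeta42. IC50 values are the means of two experiments.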
Data set [5] in a line: Inhibition of gamma secretase-mediated Abeta42 production by cell based assay. The procedure, abridged: as §2
The target in data set [6] is Cytochrome P450 3A4 (Homo sapiens, UniProt P08684). Description: Inhibition of CYP3A4 preincubated for 30 mins. Format: ADME.
A short description of data set [7]: AUC in CRND8 mouse. Format: ADME, organism-based. Conditions: plasma. Details: concentration or dose not given beside the values.
The subject of data set [8] is Mus musculus. Put plainly: Gastrointestinal toxicity in CRND8 mouse at 30 mg/kg, po after 3 hrs. Format: organism-based. Set-up: dose 30 mg/kg, route oral. Conditions: in vivo.
Data set [9] deals with Mus musculus. Put plainly: Inhibition of Abeta40 production in CRND8 mouse brain cortex at 30 mg/kg, po after 6 hrs. Format: functional. The essentials: as §1
Data set [10] relates to Mus musculus. Put plainly: Inhibition of Abeta40 production in CRND8 mouse plasma at 30 mg/kg, po after 6 hrs. Format: functional. The essentials: as §1

Here are results for 17 compounds from ChEMBL document CHEMBL1156985 (Bioorg Med Chem Lett, 2010).

Sequence of Cytochrome P450 3A4 (P08684 whole entry): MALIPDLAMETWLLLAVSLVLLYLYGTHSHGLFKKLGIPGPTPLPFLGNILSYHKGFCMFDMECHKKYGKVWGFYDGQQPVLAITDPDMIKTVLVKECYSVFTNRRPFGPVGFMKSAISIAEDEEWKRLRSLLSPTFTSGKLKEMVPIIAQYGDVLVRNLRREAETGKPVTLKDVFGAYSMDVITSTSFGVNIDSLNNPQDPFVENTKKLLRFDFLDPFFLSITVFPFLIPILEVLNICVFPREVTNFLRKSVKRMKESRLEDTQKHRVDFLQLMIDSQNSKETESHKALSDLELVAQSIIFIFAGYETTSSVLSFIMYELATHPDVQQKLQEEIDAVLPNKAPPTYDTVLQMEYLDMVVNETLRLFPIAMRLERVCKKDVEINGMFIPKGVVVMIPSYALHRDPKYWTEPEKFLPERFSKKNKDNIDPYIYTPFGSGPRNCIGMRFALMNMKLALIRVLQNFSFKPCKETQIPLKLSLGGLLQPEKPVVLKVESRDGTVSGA

In turn, `CCC1(S(=O)(=O)c2ccc(Cl)cc2)CCOc2c(F)ccc(F)c21` (racemic) registered an IC50 in data set [1] of 72 nM.

`C[C@@H]1C[C@](C)(S(=O)(=O)c2ccc(Cl)cc2)c2c(F)ccc(F)c2O1` (relative stereo) gave an IC50 in data set [1] of 1200 nM.

In [1], `O=S(=O)(c1ccc(Cl)cc1)C1CCOc2c(F)ccc(F)c21` (racemic) came in with an IC50 of 1600 nM.

Take `CC1(S(=O)(=O)c2ccc(Cl)cc2)CCOc2c(F)ccc(F)c21` (racemic): the IC50 in data set [1] was 808 nM.

Regarding `O=S(=O)(N[C@@H]1CC[C@@]2(S(=O)(=O)c3ccc(Cl)cc3)c3c(F)ccc(F)c3OC[C@H]2C1)C(F)(F)F`, the IC50 in data set [1] is 27.1 nM; in data set [4] it was 108 nM; in [5], 46 nM; in [6], above 30000 nM. In addition, the inhibition in vivo at 30 mg/kg in [2] is 90%; in [3], 42%. For the same compound, the AUC in data set [7] was 5050 ng·h/mL. Besides, in data set [8], the Activity result is listed as “Non-toxic”.

In data set [1], `NC1CCC2(S(=O)(=O)c3ccc(Cl)cc3)c3c(F)ccc(F)c3OCC2C1` (racemic) gave an IC50 of 1700 nM.

`CC[C@@H]1C[C@](CC)(S(=O)(=O)c2ccc(Cl)cc2)c2c(F)ccc(F)c2O1` (relative stereo) showed an IC50 in [1] of 830 nM.

On to `O=S(=O)(c1ccc(Cl)cc1)C12CCC(O)CC1COc1c(F)ccc(F)c12` (racemic), for which the IC50 in [1] is 28 nM; in [4] it was 25 nM; in [5], 18 nM. For the same compound, the inhibition in vivo at 30 mg/kg in data set [2] is 44%; in [3], 55%. This compound came in with an AUC in data set [7] of 164 ng·h/mL.

In turn, `C[C@H]1COc2c(F)ccc(F)c2[C@@]1(C)S(=O)(=O)c1ccc(Cl)cc1` (relative stereo) displayed an IC50 in [1] of 110 nM.

Compound `CCC1(S(=O)(=O)c2ccc(Cl)cc2)CC(CO)Oc2c(F)ccc(F)c21` (mixture of isomers) had an IC50 in data set [1] of 620 nM.

Regarding `O=S(=O)(c1ccc(Cl)cc1)[C@H]1c2c(F)ccc(F)c2OC[C@@H]1CO` (relative stereo), in data set [1], the IC50 came to 510 nM.

In turn, `COC[C@H]1COc2c(F)ccc(F)c2[C@@]1(C)S(=O)(=O)c1ccc(Cl)cc1` (relative stereo) registered an IC50 in [1] of 270 nM.

As for `C[C@H]1COc2c(F)ccc(F)c2[C@@H]1S(=O)(=O)c1ccc(Cl)cc1` (relative stereo), the IC50 in [1] amounted to 64 nM.

With `CC(=O)NC1CCC2(S(=O)(=O)c3ccc(Cl)cc3)c3c(F)ccc(F)c3OCC2C1` (racemic), the IC50 stood at 107 nM in data set [1], 145 nM in data set [4] and 107 nM in [5]. In data set [7], this compound came in with an AUC of 1720 ng·h/mL.

For the compound `O=C1CCC2(S(=O)(=O)c3ccc(Cl)cc3)c3c(F)ccc(F)c3OCC2C1` (racemic), the IC50 in data set [1] amounted to 13 nM; in data set [4], 17 nM; in data set [5] it was 12 nM; in [6], 1200 nM. In [2], at 30 mg/kg the inhibition in vivo was 19%. In addition, the AUC in data set [7] was 60 ng·h/mL.

As to `O=S(=O)(N[C@@H]1CC[C@@]2(S(=O)(=O)c3ccc(Cl)cc3)c3c(F)ccc(F)c3OC[C@H]2C1)C1CC1`, the IC50 in [1] is 8.4 nM; in data set [4], 9.3 nM; in data set [5], 4.3 nM; in data set [6], above 30000 nM. Also, the inhibition in vivo at 30 mg/kg in data set [9] is 58%; in data set [10] it was 80%. The compound also gave an AUC in data set [7] of 1910 ng·h/mL.

For `O=S(=O)(N[C@@H]1CC[C@@]2(S(=O)(=O)c3ccc(Cl)cc3)c3c(F)ccc(F)c3OC[C@H]2C1)c1ccccn1`, the IC50 in [1] turned out to be 7.6 nM; in [4], 68 nM; in data set [5] it was 26 nM. In addition, testing at 30 mg/kg in data set [2] gave an inhibition in vivo of 19%.
